# Test results published in ChEMBL document CHEMBL4257556, “Novel 1,3,4-thiadiazole-chalcone hybrids containing catechol moiety: synthesis, antioxidant activity, cytotoxicity and DNA interaction studies” (Medchemcomm, 2018).
# The source made the active and inactive calls. The calls are words filed in the database; no cut-off is given here.
# Columns and labels:
# [1] = test system: MRC5; assay: Cytotoxicity against human MRC5 cells assessed as decrease in cell survival after 72 hrs by MTT assay; assay type: cell-based; settings: MRC5, 72 h
# Summary of the method: (§1)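 HeLa (2000/well), A549 and MRC-5 (5000/well) seeded 20 h before treatment; HL-60 (7000/well) 2 h before. Five concentrations (6.25–100 μM or 3.125–50 μM) from 5 mM DMSO stocks, final DMSO ≤1%, 72 h; survival by MTT. Cisplatin positive control; three independent experiments in triplicate.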
# [2] = Antioxidant activity assessed as DPPH free radical scavenging activity after 30 mins; assay type: functional
# Summary of the method: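 DPPH (0.05 mM in methanol) mixed with equal volume of compound (DMSO solution diluted in methanol), kept in dark at room temperature 30 min; absorbance at 517 nm, methanol control, ascorbic acid positive control. IC50 = concentration giving 50% of maximum scavenging; mean ± SD of independent triplicate experiments.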
# [3] = test system: HeLa; assay: Cytotoxicity against human HeLa cells assessed as decrease in cell survival after 72 hrs by MTT assay; assay type: functional, cell-based; summary of the method: as §1
# [4] = test system: A549; assay: Cytotoxicity against human A549 cells assessed as decrease in cell survival after 72 hrs by MTT assay; assay type: functional, cell-based; settings: A549, 72 h; summary of the method: as §1
# [5] = test system: HL-60; assay: Cytotoxicity against human HL60 cells assessed as decrease in cell survival after 72 hrs by MTT assay; assay type: functional, cell-based; settings: HL-60, 72 h; summary of the method: as §1
# [6] = test system: Calf thymus DNA; assay: Binding affinity to calf thymus DNA after 90 mins by spectroscopic titration method; assay type: nucleic-acid assay; settings: Bos taurus
# Summary of the method: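 Compound fixed at 40 μM titrated with CT-DNA (2.2–13 × 10–5 M) in 40 mM bicarbonate pH 8.4 after 90 min at 37 °C; absorbance at 259 nm per DNA level. Kb from slope/intercept ratio of [DNA]/(εa–εf) versus [DNA] plot; triplicate assays.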
# [7] = test system: DNA; assay: Reversal of Fe2+-induced Escherichia coli pUC19 DNA cleavage at 1:2 compound to Fe2+ mole ratio after 90 mins by agarose gel electrophoresis method; assay type: functional
# Summary of the method: (§2)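 Compound (4 μL of 2 mM) preincubated with FeSO4 (1 or 2 μL of 8 mM; compound:Fe 1:1 or 1:2) in bicarbonate buffer 60 min at 37 °C, then pUC19 added for another 90 min; products resolved on 1% agarose gel, ethidium bromide stained.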
# [8] = test system: HeLa; assay: Downregulation of TIMP3 gene expression in human HeLa cells at 10 uM after 24 hrs by RT-qPCR method; assay type: functional, cell-based
# [9] = test system: HeLa; assay: Upregulation of miR-206 expression in human HeLa cells at 10 uM after 24 hrs by RT-qPCR method; assay type: functional, cell-based
# [10] = test system: HeLa; assay: Cell cycle arrest in human HeLa cells assessed as accumulation at sub-G1 phase at 2 times IC50 after 24 hrs in presence of caspase-9 inhibitor Z-LEHD-FMK by propidium iodide-staining based flow cytometric method; assay type: functional
# Summary of the method: (§3)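 HeLa cells pretreated 2 h with 40 μM peptide caspase inhibitor (Z-DEVD-FMK caspase-3, Z-IETD-FMK caspase-8 or Z-LEHD-FMK caspase-9), then exposed to 2×IC50 compound; subG1 fraction by propidium iodide flow cytometry, compared with samples lacking inhibitor.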
# [11] = test system: HeLa; assay: Downregulation of VEGFA gene expression in human HeLa cells at 10 uM after 24 hrs by RT-qPCR method; assay type: functional, cell-based
# [12] = test system: Calf thymus DNA; assay: Displacement of Hoechst 33258 from calf thymus DNA assessed as quenching constant by fluorescence spectrophotometric analysis; assay type: nucleic-acid assay; settings: Bos taurus
# Summary of the method: (§4)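 CT-DNA 100 μM (per phosphate) in 40 mM bicarbonate pH 8.4 pretreated 20 min with Hoechst 33258 (28 μM final), then compound added stepwise. Excitation 350 nm, emission 390–550 nm, read at 444 nm, 10 nm slits; H–DNA as control. Quenching constant K by Stern–Volmer, I0/I versus r = [compound]/[DNA]; triplicate.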
# [13] = test system: HeLa; assay: Cell cycle arrest in human HeLa cells assessed as accumulation at sub-G1 phase at 2 times IC50 after 24 hrs in presence of caspase-3 inhibitor Z-DEVD-FMK by propidium iodide-staining based flow cytometric method; assay type: functional; summary of the method: as §3
# [14] = test system: EA.hy 926; assay: Antiangiogenic activity in human EAhy926 cells assessed as inhibition of tubular structures formation at IC20 after 20 hrs by inverted phase-contrast microscopic method; assay type: functional, cell-based
# [15] = test system: HeLa; assay: Cell cycle arrest in human HeLa cells assessed as accumulation at sub-G1 phase at IC50 and 2 times IC50 after 24 hrs by propidium iodide staining-based flow cytometric method; assay type: functional
# Summary of the method: (§5)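 HeLa cells treated 24 h at IC50 or 2×IC50 (from 72 h assay), fixed in 70% ethanol, stored at –20 °C ≥1 week, RNase A 30 min 37 °C, propidium iodide stained; flow cytometry, 10 000 gated events. Mean ± SD of three independent experiments; one-way ANOVA with Dunnett's post-test, p < 0.05.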
# [16] = test system: HeLa; assay: Cell cycle arrest in human HeLa cells assessed as accumulation at G2/M phase at 2 times IC50 after 24 hrs by propidium iodide staining-based flow cytometric method; assay type: functional; summary of the method: as §5
# [17] = test system: Calf thymus DNA; assay: Binding affinity to calf thymus DNA at 10 to 40 uM after 90 mins by UV/visible spectrophotometric analysis; assay type: nucleic-acid assay; settings: Bos taurus
# Summary of the method: (§6)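 CT-DNA stock in 10 mM Tris-HCl pH 7.9 (A260/A280 1.89–2.01; concentration from ε260 6600 M–1 cm–1). Compound (10, 20 or 40 μM) plus CT-DNA (95 μM) in 40 mM bicarbonate pH 8.4, 37 °C 90 min; spectra 200–800 nm. Hyper/hypochromism at 259 nm from bound versus summed free compound and DNA extinction; triplicate.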
# [18] = test system: DNA; assay: Induction of Escherichia coli pUC19 DNA cleavage after 90 mins by agarose gel electrophoresis method; assay type: nucleic-acid assay
# Summary of the method: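 Plasmid pUC19 (from E. coli XL1 blue; 460 ng, 12 nM) incubated with compound (0.05–0.4 mM; from 2 mM DMSO stock) in 20 μL 40 mM bicarbonate pH 8.4 at 37 °C for 90 min; 1% agarose gel in TAE at 80 V, ethidium bromide staining, UV at 312 nm; supercoiled/nicked/linear forms scored.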
# [19] = test system: MRC5; assay: Induction of DNA damage in human MRC5 cells assessed as formation of DNA breaks at 25 uM after 24 hrs by comet assay relative to control; assay type: functional
# Summary of the method: (§7)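 MRC-5 cells exposed 24 h to 3.125–25 μM compound; DNA damage scored as % tail DNA (tail intensity) by comet assay. PBS negative control; H2O2 50 μM 5 min in-gel positive control. Triplicate, repeated twice; mean ± SD.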
# [20] = test system: DNA; assay: Reversal of Fe2+-induced Escherichia coli pUC19 DNA cleavage at 1:1 compound to Fe2+ mole ratio after 90 mins by agarose gel electrophoresis method; assay type: functional; summary of the method: as §2
# [21] = test system: HeLa; assay: Downregulation of miR-155 expression in human HeLa cells at 10 uM after 24 hrs by RT-qPCR method; assay type: functional, cell-based
# [22] = test system: HeLa; assay: Upregulation of MMP9 gene expression in human HeLa cells at 10 uM after 24 hrs by RT-qPCR method; assay type: functional, cell-based
# [23] = test system: MRC5; assay: Induction of DNA damage in human MRC5 cells assessed as formation of DNA breaks after 24 hrs by comet assay; assay type: functional, cell-based; summary of the method: as §7
# [24] = test system: HeLa; assay: Downregulation of miR-133b expression in human HeLa cells at 10 uM after 24 hrs by RT-qPCR method; assay type: functional, cell-based
# [25] = test system: HeLa; assay: Prooxidant activity in human HeLa cells assessed as increase in H2O2-induced reactive oxygen species at 10 uM preincubated for 24 hrs followed by H2O2 addition and measured after 30 mins by dichlorofluorescein dye-based flow cytometric method; assay type: functional, cell-based
# Summary of the method: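 HeLa cells pretreated 24 h with 10 μM compound, washed, loaded with 30 μM DCFH-DA in PBS 45 min at 37 °C. One portion read directly (endogenous ROS); other portion exposed to 10 mM H2O2 30 min at 37 °C. DCF green fluorescence by flow cytometry, 20 000 events per sample; mean ± SD of two independent experiments.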
# [26] = test system: Calf thymus DNA; assay: Binding affinity to calf thymus DNA assessed as hypochromism at 10 to 20 uM after 90 mins by UV/visible spectrophotometric analysis; assay type: nucleic-acid assay; settings: Bos taurus; summary of the method: as §6
# [27] = test system: HeLa; assay: Downregulation of miR-21 expression in human HeLa cells at 10 uM after 24 hrs by RT-qPCR method; assay type: functional, cell-based
# [28] = test system: HeLa; assay: Downregulation of MMP2 gene expression in human HeLa cells at 10 uM after 24 hrs by RT-qPCR method; assay type: functional, cell-based
# [29] = test system: Calf thymus DNA; assay: Displacement of Hoechst 33258 from calf thymus DNA assessed as fluorescence intensity of compound-DNA complex at 22 uM by fluorescence spectrophotometric analysis relative to control; assay type: nucleic-acid assay; settings: Bos taurus; summary of the method: as §4
# [30] = test system: HeLa; assay: Cell cycle arrest in human HeLa cells assessed as accumulation at sub-G1 phase at 2 times IC50 after 24 hrs in presence of caspase-8 inhibitor Z-IETD-FMK by propidium iodide-staining based flow cytometric method; assay type: functional; summary of the method: as §3
structure (smiles),measurement,setting,value
O=C(Nc1nnc(-c2ccc(O)c(O)c2)s1)c1ccc(/C=C/C(=O)c2cccc3cc4ccccc4cc23)cc1,IC50,[1],21.2 µM
same,IC50,[2],13.5 µM
same,IC50,[3],11 µM
same,IC50,[4],23.2 µM
same,IC50,[5],6.92 µM
O=C(Nc1nnc(-c2ccc(O)c(O)c2)s1)c1ccc(C=CC(=O)c2ccccc2F)cc1,IC50,[1],39.6 µM
same,IC50,[2],13.9 µM
same,IC50,[3],11.1 µM
same,IC50,[4],46.9 µM
same,IC50,[5],8.88 µM
O=C(/C=C/c1ccc(C(=O)Nc2nnc(-c3ccc(O)c(O)c3)s2)cc1)c1ccc([N+](=O)[O-])cc1,IC50,[1],39.4 µM
same,IC50,[2],14 µM
same,IC50,[3],54.8 µM
same,IC50,[4],128 µM
same,IC50,[5],11.2 µM
O=C1O[C@H]([C@@H](O)CO)C(O)=C1O [ASCORBIC ACID],IC50,[2],20.2 µM
Cc1ccccc1C(=O)C=Cc1ccc(C(=O)Nc2nnc(-c3ccc(O)c(O)c3)s2)cc1,IC50,[1],18.6 µM
same,IC50,[2],11.7 µM
same,IC50,[3],9.12 µM
same,IC50,[4],21.8 µM
same,IC50,[5],7.62 µM
COc1cccc(C(=O)/C=C/c2ccc(C(=O)Nc3nnc(-c4ccc(O)c(O)c4)s3)cc2)c1,Kb,[6],0.71 ×10³ /M
same,Activity,[7],Active
same,Activity,[8],Active
same,IC50,[1],42.5 µM
same,Activity,[9],Active
same,Activity,[10],inactive
same,Activity,[11],Active
same,K,[12],3.95
same,IC50,[2],10.3 µM
same,Activity,[13],inactive
same,inhibition,[14],Active
same,Activity,[15],Active
same,Activity,[16],Active
same,Activity,[17],Active
same,Activity,[18],inactive
same,Activity,[19],20%
same,Activity,[20],Active
same,Activity,[21],Active
same,Activity,[22],Active
same,Activity,[23],Dose-dependent effect
same,Activity,[24],Active
same,Activity,[25],Active
same,IC50,[3],9.98 µM
same,Activity,[26],2.4%
same,Activity,[27],inactive
same,IC50,[4],92.1 µM
same,Activity,[28],Active
same,Activity,[29],55%
same,IC50,[5],9.92 µM
same,Activity,[30],inactive
Cc1ccc(C(=O)/C=C/c2ccc(C(=O)Nc3nnc(-c4ccc(O)c(O)c4)s3)cc2)cc1,IC50,[1],33.7 µM
same,IC50,[2],11.8 µM
same,IC50,[3],11.2 µM
same,IC50,[4],26.4 µM
same,IC50,[5],8.44 µM
COc1ccccc1C(=O)C=Cc1ccc(C(=O)Nc2nnc(-c3ccc(O)c(O)c3)s2)cc1,IC50,[1],48 µM
same,IC50,[2],9.76 µM
same,IC50,[3],10.2 µM
same,IC50,[4],50.2 µM
same,IC50,[5],12 µM
COc1ccc(C(=O)/C=C/c2ccc(C(=O)Nc3nnc(-c4ccc(O)c(O)c4)s3)cc2)cc1,IC50,[1],81.3 µM
same,IC50,[2],17.9 µM
same,IC50,[3],57.6 µM
same,IC50,[4],89.1 µM
same,IC50,[5],16.4 µM
O=C(/C=C/c1ccc(C(=O)Nc2nnc(-c3ccc(O)c(O)c3)s2)cc1)c1ccc(F)cc1,IC50,[1],45.8 µM
same,IC50,[2],17.8 µM
same,IC50,[3],17.8 µM
same,IC50,[4],89.3 µM
same,IC50,[5],10.6 µM
O=C(/C=C/c1ccc(C(=O)Nc2nnc(-c3ccc(O)c(O)c3)s2)cc1)c1ccc(Br)cc1,IC50,[1],38.2 µM
same,IC50,[2],18 µM
same,IC50,[3],40.2 µM
same,IC50,[4],87.7 µM
same,IC50,[5],9.74 µM
